How the values were obtained:
[1] = (§1) Growth inhibition of African green monkey Vero cells after 48 hrs by sulforhodamine B assay; assay type: cell-based; conditions: chlorocebus sabaeus, Vero cells
How it was run: (§2)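 Tumour lines from NCI and Vero from the Rio de Janeiro Cell Bank, grown in RPMI 1640 with 5% fetal bovine serum, with penicillin:streptomycin added to experimental cultures. Each compound was tested at four 10-fold dilutions; sulforhodamine B staining at time zero and 48 h. Proliferation was calculated against T0 and drug-free controls, and GI50 came from sigmoidal regression of the concentration-response curves. Representative experiment in triplicate.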

Vero = experiment: as §1; assay type: cell-based; conditions: chlorocebus sabaeus, vero, 48 h; how it was run: as §2
NCI-H460 = experiment: Growth inhibition of human NCI-H460 cells after 48 hrs by sulforhodamine B assay; assay type: functional; conditions: NCI-H460, 48 h; how it was run: as §2
U-251 = experiment: Growth inhibition of human U251 cells after 48 hrs by sulforhodamine B assay; assay type: functional; conditions: U-251, 48 h; how it was run: as §2
[2] = Growth inhibition of human UACC62 cells after 48 hrs by sulforhodamine B assay; assay type: functional; conditions: UACC-62, 48 h; how it was run: as §2
K562 = experiment: Growth inhibition of human K562 cells after 48 hrs by sulforhodamine B assay; assay type: functional; conditions: K562, 48 h; how it was run: as §2
PC-3 = experiment: Growth inhibition of human PC3 cells after 48 hrs by sulforhodamine B assay; assay type: functional; conditions: PC-3, 48 h; how it was run: as §2
786-0 = experiment: Growth inhibition of human 786-0 cells after 48 hrs by sulforhodamine B assay; assay type: functional; conditions: 786-0, 48 h; how it was run: as §2
HT-29 = experiment: Growth inhibition of human HT-29 cells after 48 hrs by sulforhodamine B assay; assay type: functional; conditions: HT-29, 48 h; how it was run: as §2
[3] = Growth inhibition of human NCI-ADR-RES cells after 48 hrs by sulforhodamine B assay; assay type: functional; how it was run: as §2
[4] = Growth inhibition of human OVCAR3 cells after 48 hrs by sulforhodamine B assay; assay type: functional; conditions: OVCAR-3, 48 h; how it was run: as §2
MCF7 = experiment: Growth inhibition of human MCF7 cells after 48 hrs by sulforhodamine B assay; assay type: functional; conditions: MCF7, 48 h; how it was run: as §2

| Compound | GI50 (NCI-H460) [µM] | GI50 (U-251) [µM] | GI50 (K562) [µM] | GI50 (PC-3) [nM] | GI50 (786-0) [µM] | GI50 (HT-29) [µM] | GI50 (MCF7) [µM] | GI50 at 48 h [1] [µM] | TGI (Vero) [µM] | TGI (NCI-H460) [µM] | TGI (U-251) [µM] | TGI (K562) [µM] | TGI (PC-3) [µM] | TGI (786-0) [µM] | TGI (HT-29) [µM] | GI50 [3] [µM] | TGI [3] [µM] | GI50 [4] [µM] | TGI [4] [µM] | TGI (MCF7) [µM] | other results |
| --- | --- | --- | --- | --- | --- | --- | --- | --- | --- | --- | --- | --- | --- | --- | --- | --- | --- | --- | --- | --- | --- |
| CC1=CC[C@H](C(C)(C)NC(=S)N/N=C(\C)c2ccccc2)CC1 | > 100 | > 100 | > 100 | > 100000 | > 100 | 29.5 | 20.7 | > 100 | > 100 | > 100 | > 100 | > 100 | > 100 | > 100 | > 100 | > 100 | > 100 | > 100 | > 100 | > 100 | GI50 [2]: > 100 µM; TGI [2]: > 100 µM |
| CC1=CC[C@H](C(C)(C)NC(=S)N/N=C/c2ccc[nH]2)CC1 | 18 | 0.08 | 23.4 | 2800 | 20.8 | 27.5 | 3.9 | 20.5 | > 100 | 57.5 | 3.9 | > 100 | > 100 | > 100 | > 100 | 78 | > 100 | 33.5 | > 100 | 11.5 | GI50 [2]: 14.8 µM; TGI [2]: 49.9 µM |
| C=C(C)[C@H]1CC=C(C)CC1 [D-LIMONENE] | > 100 | > 100 | 23.9 | > 100000 | > 100 | > 100 | > 100 | > 100 | > 100 | > 100 | > 100 | > 100 | > 100 | > 100 | > 100 | > 100 | > 100 | > 100 | > 100 | > 100 | – |
| CC1=CC[C@H](C(C)(C)N=C=S)CC1 | > 100 | 29.1 | 4 | > 100000 | > 100 | > 100 | 57.6 | > 100 | > 100 | > 100 | > 100 | > 100 | > 100 | > 100 | > 100 | > 100 | > 100 | > 100 | > 100 | > 100 | – |
| CC(=O)O[C@H]1C(=O)[C@@]2(C)[C@H]([C@H](OC(=O)c3ccccc3)[C@]3(O)C[C@H](OC(=O)[C@H](O)[C@@H](NC(=O)c4ccccc4)c4ccccc4)C(C)=C1C3(C)C)[C@]1(OC(C)=O)CO[C@@H]1C[C@@H]2O [PACLITAXEL] | 0.1 | 0.003 | 0.1 | < 100 | 0.02 | 0.001 | 0.005 | 0.03 | – | 0.08 | 0.1 | 0.1 | < 0.03 | 0.8 | < 0.03 | 0.04 | 0.4 | 0.2 | < 0.03 | 0.4 | GI50 [2]: 0.01 µM; TGI [2]: 0.5 µM |
| CC1=CC[C@H](C(C)(C)NC(=S)N/N=C(\C)c2ccc([N+](=O)[O-])cc2)CC1 | 50.8 | 7 | 83.4 | 62600 | 21.7 | 29.9 | 8 | 67.1 | > 100 | 83.7 | 29.3 | > 100 | > 100 | > 100 | > 100 | 9.9 | > 100 | 7.7 | 29.3 | 77.5 | GI50 [2]: 7.2 µM; TGI [2]: 46.8 µM |
| CC1=CC[C@H](C(C)(C)NC(=S)N/N=C/c2cccc(Cl)c2)CC1 | 1.4 | 7.9 | 5.4 | 600 | 9.2 | 7.9 | 8 | 14.8 | > 100 | 21.4 | 35.8 | > 100 | 6.6 | 26.9 | 53 | 67.5 | > 100 | 13.6 | 80.5 | 61 | GI50 [2]: 9 µM; TGI [2]: 39.8 µM |
| CC1=CC[C@H](C(C)(C)NC(=S)NN)CC1 | 42 | 0.2 | > 100 | 44500 | > 100 | 60.1 | 0.9 | 49.5 | > 100 | > 100 | 10.1 | > 100 | > 100 | > 100 | > 100 | 39.3 | > 100 | 41.9 | > 100 | 46.7 | – |

Now from value to compound, other results behind:

| GI50 (NCI-H460) [µM] | GI50 (U-251) [µM] | GI50 (K562) [µM] | GI50 (PC-3) [nM] | GI50 (786-0) [µM] | GI50 (HT-29) [µM] | GI50 (MCF7) [µM] | Compound | GI50 at 48 h [1] [µM] | TGI (Vero) [µM] | TGI (NCI-H460) [µM] | TGI (U-251) [µM] | TGI (K562) [µM] | TGI (PC-3) [µM] | TGI (786-0) [µM] | TGI (HT-29) [µM] | GI50 [3] [µM] | TGI [3] [µM] | GI50 [4] [µM] | TGI [4] [µM] | TGI (MCF7) [µM] | other results |
| --- | --- | --- | --- | --- | --- | --- | --- | --- | --- | --- | --- | --- | --- | --- | --- | --- | --- | --- | --- | --- | --- |
| > 100 | > 100 | > 100 | 600 | > 100 | > 100 | > 100 | CC1=CC[C@H](C(C)(C)NC(=S)N/N=C/c2ccc(O)cc2)CC1 | > 100 | > 100 | > 100 | > 100 | > 100 | 53.8 | > 100 | > 100 | 82.1 | > 100 | > 100 | > 100 | > 100 | GI50 [2]: > 100 µM; TGI [2]: > 100 µM |
| 64.5 | 80.6 | 5.6 | 50 | 85.5 | 71.3 | 11 | CC1=CC[C@H](C(C)(C)NC(=S)N/N=C/c2ccccc2Cl)CC1 | 74.6 | > 100 | 81 | > 100 | 66.2 | 0.7 | > 100 | > 100 | 75 | > 100 | 15.1 | 83.6 | 98.3 | GI50 [2]: 19.3 µM; TGI [2]: 98 µM |
| 7.8 | 69.5 | 0.3 | 50 | 74.9 | 13.6 | 18.3 | CC1=CC[C@H](C(C)(C)NC(=S)N/N=C/c2ccc(Cl)cc2)CC1 | 70 | > 100 | 21.1 | > 100 | 16.9 | 1.7 | > 100 | 70.5 | 65.2 | 97.4 | 8.6 | 26.4 | > 100 | GI50 [2]: 11.2 µM; TGI [2]: > 100 µM |
| > 100 | 11.7 | 1.9 | 300 | 12.9 | < 0.04 | 14.8 | COc1cc(/C=N/NC(=S)NC(C)(C)[C@H]2CC=C(C)CC2)ccc1O | 19.7 | 91.8 | > 100 | 32.6 | 85.2 | 8.3 | 35.4 | < 0.7 | 23.9 | > 100 | 53.5 | > 100 | 63.9 | GI50 [2]: 14.7 µM; TGI [2]: 42.3 µM |
